The source made the active and inactive calls. The rule behind the calls is not given here.

Experimental findings from ChEMBL document CHEMBL5150051, “Identification and Characterization of a Novel Indoleamine 2,3-Dioxygenase 1 Protein Degrader for Glioblastoma” (J Med Chem, 2022) are described below.

Series [1] concerns the target T1, Protein cereblon/Indoleamine 2,3-dioxygenase 1 (Homo sapiens, UniProt P14902+Q96SW2). Put plainly: Protac activity at CRBN/IDO1 non-enzyme mediated NF-kappaB signal in IFNgamma-stimulated human U87 cells assessed as decrease in p65 phosphorylation at 0.1 to 10 uM measured after 24 hrs Western blotting assay. It is filed as cell-based. To be noted: dose 0.1-10 µM. In a few lines: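 IFNγ-stimulated cells were induced for 24 h, then treated at several concentrations for 24 h. Lysates were western blotted for IDO1, phospho-p65, total p65 and GAPDH.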

Series [2] concerns the target T1, Protein cereblon/Indoleamine 2,3-dioxygenase 1. Put plainly: Protac activity at CRBN/IDO1 in IFNgamma-stimulated human CD18 cells assessed as decrease in kynurenine level at 10 uM measured after 24 hrs by Ehrlich's test. To be noted: CD18 cell. It is filed as cell-based.
Series [3] in a line: Drug uptake in C57BL/6 mouse pancreas at 100 mg/kg, ip treated 5 days/week for 3 weeks by LC/MS/MS analysis. It counts as ADME, organism-based. To be noted: in vivo, 504 h.
Series [4] is described as follows: Toxicity in C57BL/6 mouse assessed as mortality at 100 mg/kg, ip treated 5 days/week for 3 weeks. It is filed as organism-based. Conditions: in vivo, 504 h.
For series [5], the target named is T1, Protein cereblon/Indoleamine 2,3-dioxygenase 1. Put plainly: Protac activity at IDO1/CRBN in IFNgamma-stimulated human PANC-1 cells assessed as IDO1 degradation by measuring decrease in intracellular protein level measured after 24 hrs by Western blotting analysis. It is filed as cell-based. To be noted: dose 1-10 µM, DDE = dose-dependent effect. On the technique in general: A western blot detects proteins with antibodies after separation by electrophoresis.

Series [6] has the same target. Put plainly: Protac activity at IDO1/CRBN in IFNgamma-stimulated human GBM43 cells assessed as IDO1 degradation by measuring decrease in protein level measured after 24 hrs by Western blotting analysis. It is filed as cell-based. Conditions: GBM, dose 0.1-10 µM, DDE = dose-dependent effect. The essentials:
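GBM43 cells stimulated with 50 ng/mL human IFNγ for 24 h, then treated across 0.01 to 30 μM for 24 h. IDO1 was quantified by western blot densitometry as percent of IFNγ-induced untreated level. DC50 came from the dose-response curve; n = 3 independent experiments, mean ± SEM.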

Series [7] has the same target. Put plainly: Protac activity at CRBN/IDO1 in enzyme-null cDNA transfected in human U87 cells assessed as IDO1 degradation by measuring decrease in protein level measured at 0.1 to 10 uM after 24 hrs by Western blotting analysis. Conditions: dose 0.1-10 µM. It is filed as cell-based.
In series [8] the target is Indoleamine 2,3-dioxygenase 1 (Homo sapiens, UniProt P14902). Put plainly: Binding affinity to IDO1 (unknown origin) assessed as dissociation constant by bio-layer interferometry assay. The essentials:
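Bio-layer interferometry measured binding to IDO1 at 30 °C in PBS with 0.5% DMSO. Kd, kon and koff were derived.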
A general note: In BLI a coated tip is dipped into the sample, and binding shifts an interference pattern.

Series [9] addresses T1, Protein cereblon/Indoleamine 2,3-dioxygenase 1. Put plainly: Protac activity at IDO1/CRBN in IFNgamma-stimulated human SK-OV-3 cells assessed as IDO1 degradation by measuring decrease in intracellular protein level measured after 24 hrs by Western blotting analysis. It counts as cell-based. Conditions: dose 1-10 µM, DDE = dose-dependent effect.
The nature of series [10]: Drug uptake in C57BL/6 mouse pancreas at 50 mg/kg, ip treated 5 days/week for 3 weeks by LC/MS/MS analysis. It counts as ADME, organism-based. Conditions: in vivo, 504 h.
For series [11], the target named is T1, Protein cereblon/Indoleamine 2,3-dioxygenase 1. Put plainly: Protac activity at CRBN/IDO1 in IFNgamma-stimulated human GBM43 cells assessed as decrease in kynurenine level measured after 24 hrs by Ehrlich's test. It counts as cell-based. To be noted: GBM43 cell, DDE = dose-dependent effect. In a few lines: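 U87 or GBM43 cells given compound together with 50 ng/mL IFNγ for 24 h. Supernatant kynurenine was measured with Ehrlich's reagent. Cells cultured without IFNγ served as control.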

The test system of a further series is Mus musculus. Put plainly: In vivo Protac activity at IDO1/CRBN in luciferase-modified GL261 cells engrafted mouse cancer model assessed as increase in survival time measured at 25 mg/kg, ip treated 14 days post tumor implantation. Conditions: time 14 day.
In series [12] the target is T1, Protein cereblon/Indoleamine 2,3-dioxygenase 1. Put plainly: Protac activity at IDO1/CRBN in IFNgamma-stimulated human DIPG007 cells assessed as IDO1 degradation measured after 24 hrs by Western blotting analysis. It is filed as cell-based. To be noted: HSJD-DIPG-007, dose 0.1-10 µM, DDE = dose-dependent effect.

T1 sequence (P14902 whole entry, looked up): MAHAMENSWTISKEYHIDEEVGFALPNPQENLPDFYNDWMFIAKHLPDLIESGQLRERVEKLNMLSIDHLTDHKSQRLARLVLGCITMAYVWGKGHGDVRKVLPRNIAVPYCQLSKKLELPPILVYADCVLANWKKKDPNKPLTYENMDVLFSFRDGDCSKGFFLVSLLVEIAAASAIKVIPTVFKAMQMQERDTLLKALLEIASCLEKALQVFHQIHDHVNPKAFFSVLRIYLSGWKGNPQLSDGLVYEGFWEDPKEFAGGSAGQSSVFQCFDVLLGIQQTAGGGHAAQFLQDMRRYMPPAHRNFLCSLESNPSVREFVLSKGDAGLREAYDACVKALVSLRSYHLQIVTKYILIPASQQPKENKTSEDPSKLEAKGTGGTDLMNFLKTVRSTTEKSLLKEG
T1 sequence (Q96SW2 whole entry, looked up): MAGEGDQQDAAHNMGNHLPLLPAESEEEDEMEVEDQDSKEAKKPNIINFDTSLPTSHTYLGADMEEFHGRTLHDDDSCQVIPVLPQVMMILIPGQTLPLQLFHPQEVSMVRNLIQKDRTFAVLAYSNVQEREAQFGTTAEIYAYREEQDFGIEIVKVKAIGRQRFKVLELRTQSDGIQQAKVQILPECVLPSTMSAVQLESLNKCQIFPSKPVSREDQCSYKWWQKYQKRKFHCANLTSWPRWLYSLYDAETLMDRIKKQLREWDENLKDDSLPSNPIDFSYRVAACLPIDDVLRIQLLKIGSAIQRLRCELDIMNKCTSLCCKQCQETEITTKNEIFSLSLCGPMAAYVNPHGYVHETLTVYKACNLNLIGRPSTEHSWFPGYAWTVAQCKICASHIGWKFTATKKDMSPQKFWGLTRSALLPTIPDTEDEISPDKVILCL
Chain of Indoleamine 2,3-dioxygenase 1 (P14902 whole entry): as the sequence (P14902 whole entry, looked up) above

With `C[C@@H](C(=O)Nc1ccc(OC2CCN(C(=O)CCOCCOCCNc3cccc4c3C(=O)N(C3CCC(=O)NC3=O)C4=O)CC2)cc1)[C@H]1CC[C@@H](c2ccnc3ccc(F)cc32)CC1` (stereo partly drawn), the result in series [1] and in [7] was Active. In [2], the inhibition result was “Active”. In addition, the Drug uptake entry in [3] and in series [10] was “Active” in each case. Further, the Activity result in series [4] was “Toxic”; in [5], “Dde”; in series [6], “Dde”; in series [9], “Dde”; in [12], “Dde”. In addition, the Kd (as a rule, the constant that tells how readily two partners part at equilibrium) in series [8] was found to be 0.64 µM. In addition, in [11], the inhibition entry is “Dde”. Also, in the series with Mus musculus, the Time stood at 45 days.
